Data set [1] deals with Tyrosine-protein kinase Lck (Homo sapiens, UniProt P06239). Kind of data set: Inhibition of Lck by HTRF assay.
Data set [2] addresses Vascular endothelial growth factor receptor 2 (Homo sapiens, UniProt P35968). Briefly: Inhibition of KDR.
The target in the next data set is Activated CDC42 kinase 1 (Homo sapiens, UniProt Q07912). Kind of data set: Inhibition of Ack1.
The target of data set [3] is T1, Tyrosine-protein kinase JAK3 (Homo sapiens, UniProt P52333).
T1 sequence (P52333 whole entry): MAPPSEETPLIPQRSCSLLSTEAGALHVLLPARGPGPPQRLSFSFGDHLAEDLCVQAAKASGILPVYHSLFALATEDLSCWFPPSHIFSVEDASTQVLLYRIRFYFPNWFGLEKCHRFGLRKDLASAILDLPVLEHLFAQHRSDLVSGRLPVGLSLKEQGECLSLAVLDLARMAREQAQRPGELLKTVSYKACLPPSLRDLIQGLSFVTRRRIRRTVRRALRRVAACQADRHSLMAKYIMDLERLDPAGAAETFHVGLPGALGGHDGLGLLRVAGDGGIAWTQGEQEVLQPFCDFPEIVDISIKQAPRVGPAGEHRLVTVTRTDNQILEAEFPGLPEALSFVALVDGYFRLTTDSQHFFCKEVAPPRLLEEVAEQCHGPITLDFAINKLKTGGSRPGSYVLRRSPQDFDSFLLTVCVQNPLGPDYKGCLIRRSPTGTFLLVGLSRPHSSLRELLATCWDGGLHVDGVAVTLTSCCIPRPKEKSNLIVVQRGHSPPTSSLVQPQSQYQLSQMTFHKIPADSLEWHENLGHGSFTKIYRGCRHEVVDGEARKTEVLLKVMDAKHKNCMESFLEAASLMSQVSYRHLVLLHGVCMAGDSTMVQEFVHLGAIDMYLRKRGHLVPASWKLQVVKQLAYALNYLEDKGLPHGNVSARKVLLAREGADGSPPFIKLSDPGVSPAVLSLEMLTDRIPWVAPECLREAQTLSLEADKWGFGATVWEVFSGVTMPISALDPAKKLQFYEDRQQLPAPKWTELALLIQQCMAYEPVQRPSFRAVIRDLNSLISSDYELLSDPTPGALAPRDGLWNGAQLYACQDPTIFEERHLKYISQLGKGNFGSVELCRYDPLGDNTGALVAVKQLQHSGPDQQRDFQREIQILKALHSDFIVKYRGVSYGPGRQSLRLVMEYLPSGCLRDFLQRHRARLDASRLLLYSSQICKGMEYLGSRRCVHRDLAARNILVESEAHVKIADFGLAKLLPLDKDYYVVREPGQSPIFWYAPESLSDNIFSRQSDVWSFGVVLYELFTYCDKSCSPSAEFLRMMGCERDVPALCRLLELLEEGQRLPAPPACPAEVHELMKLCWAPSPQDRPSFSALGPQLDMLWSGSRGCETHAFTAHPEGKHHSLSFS
Kind of data set: Inhibition of JAK3.

Data set [4] relates to T-cell. Kind of data set: Inhibition of anti-CD3/CD28-induced IL2 secretion in human T cells. Type of data set: functional, cell-based. Summed up:
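Human T cells stimulated with anti-CD3/CD28, with IL-2 secretion as read-out. IC50 determined.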

Data set [5] concerns T-cell. Briefly: Inhibition of T cell activation in human mixed lymphocyte reaction. Type of data set: functional, cell-based.
In a further data set the test system is Rattus norvegicus. Kind of data set: (§1) Half life in Sprague-Dawley rat at 1 mg/kg, iv. Type of data set: ADME, organism-based. Also noted: dose 1 mg/kg, route intravenous. Particulars: in vivo.
The nature of data set [6]: Clearance in Sprague-Dawley rat at 1 mg/kg, iv. It counts as ADME, organism-based. Also noted: dose 1 mg/kg, route intravenous. Particulars: in vivo.
Data set [7] in a line: Volume of distribution at steady state Sprague-Dawley rat at 1 mg/kg, iv. It counts as ADME, organism-based. Also noted: dose 1 mg/kg, route intravenous. The note with it: in vivo, read-out: Vdss.
Data set [8] in a line: as §1. Type of data set: ADME, organism-based. Also noted: dose 1 mg/kg, route intravenous. The note with it: Sprague-Dawley, in vivo.

Chain of Tyrosine-protein kinase Lck (P06239 whole entry): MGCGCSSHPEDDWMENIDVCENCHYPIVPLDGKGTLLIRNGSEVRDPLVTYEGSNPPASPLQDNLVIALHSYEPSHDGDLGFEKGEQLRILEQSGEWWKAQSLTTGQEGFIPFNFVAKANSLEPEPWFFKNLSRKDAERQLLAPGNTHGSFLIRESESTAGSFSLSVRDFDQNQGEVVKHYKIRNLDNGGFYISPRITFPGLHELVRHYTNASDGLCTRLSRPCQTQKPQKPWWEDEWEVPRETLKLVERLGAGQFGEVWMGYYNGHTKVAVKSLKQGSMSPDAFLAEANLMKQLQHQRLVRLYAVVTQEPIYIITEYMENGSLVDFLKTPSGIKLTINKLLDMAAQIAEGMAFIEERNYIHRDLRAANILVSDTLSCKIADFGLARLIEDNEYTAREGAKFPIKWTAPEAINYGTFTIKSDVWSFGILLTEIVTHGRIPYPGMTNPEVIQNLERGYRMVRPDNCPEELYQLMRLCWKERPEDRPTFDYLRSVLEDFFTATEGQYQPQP
Chain of Activated CDC42 kinase 1 (Q07912 whole entry): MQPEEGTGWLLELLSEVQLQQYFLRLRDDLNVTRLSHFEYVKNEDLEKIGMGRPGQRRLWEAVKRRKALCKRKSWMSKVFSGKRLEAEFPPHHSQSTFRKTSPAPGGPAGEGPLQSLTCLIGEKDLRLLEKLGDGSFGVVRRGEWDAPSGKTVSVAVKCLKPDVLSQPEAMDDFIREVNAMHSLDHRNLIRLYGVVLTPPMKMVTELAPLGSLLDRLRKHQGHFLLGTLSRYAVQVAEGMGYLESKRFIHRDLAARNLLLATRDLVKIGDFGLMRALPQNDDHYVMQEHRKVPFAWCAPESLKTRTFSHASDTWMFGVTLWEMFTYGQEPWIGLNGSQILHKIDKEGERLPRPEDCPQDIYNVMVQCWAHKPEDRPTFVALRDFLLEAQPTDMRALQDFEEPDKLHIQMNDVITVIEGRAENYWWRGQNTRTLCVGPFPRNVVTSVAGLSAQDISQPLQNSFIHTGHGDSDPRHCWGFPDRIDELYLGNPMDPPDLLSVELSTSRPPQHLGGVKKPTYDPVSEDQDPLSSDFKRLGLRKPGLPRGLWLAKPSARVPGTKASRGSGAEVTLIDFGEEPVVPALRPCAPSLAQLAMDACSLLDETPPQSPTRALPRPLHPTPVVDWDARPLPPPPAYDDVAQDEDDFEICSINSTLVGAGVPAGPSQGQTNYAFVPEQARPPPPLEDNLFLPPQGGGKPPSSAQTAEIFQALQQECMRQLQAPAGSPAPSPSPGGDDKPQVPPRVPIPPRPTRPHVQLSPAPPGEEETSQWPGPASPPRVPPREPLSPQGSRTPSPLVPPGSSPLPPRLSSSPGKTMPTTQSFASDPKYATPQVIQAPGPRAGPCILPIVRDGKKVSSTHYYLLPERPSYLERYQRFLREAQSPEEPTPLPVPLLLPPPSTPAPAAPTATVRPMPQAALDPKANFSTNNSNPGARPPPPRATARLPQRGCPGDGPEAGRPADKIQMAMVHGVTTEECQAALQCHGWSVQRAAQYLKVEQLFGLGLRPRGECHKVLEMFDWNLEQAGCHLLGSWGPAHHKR
Chain of Vascular endothelial growth factor receptor 2 (P35968 whole entry): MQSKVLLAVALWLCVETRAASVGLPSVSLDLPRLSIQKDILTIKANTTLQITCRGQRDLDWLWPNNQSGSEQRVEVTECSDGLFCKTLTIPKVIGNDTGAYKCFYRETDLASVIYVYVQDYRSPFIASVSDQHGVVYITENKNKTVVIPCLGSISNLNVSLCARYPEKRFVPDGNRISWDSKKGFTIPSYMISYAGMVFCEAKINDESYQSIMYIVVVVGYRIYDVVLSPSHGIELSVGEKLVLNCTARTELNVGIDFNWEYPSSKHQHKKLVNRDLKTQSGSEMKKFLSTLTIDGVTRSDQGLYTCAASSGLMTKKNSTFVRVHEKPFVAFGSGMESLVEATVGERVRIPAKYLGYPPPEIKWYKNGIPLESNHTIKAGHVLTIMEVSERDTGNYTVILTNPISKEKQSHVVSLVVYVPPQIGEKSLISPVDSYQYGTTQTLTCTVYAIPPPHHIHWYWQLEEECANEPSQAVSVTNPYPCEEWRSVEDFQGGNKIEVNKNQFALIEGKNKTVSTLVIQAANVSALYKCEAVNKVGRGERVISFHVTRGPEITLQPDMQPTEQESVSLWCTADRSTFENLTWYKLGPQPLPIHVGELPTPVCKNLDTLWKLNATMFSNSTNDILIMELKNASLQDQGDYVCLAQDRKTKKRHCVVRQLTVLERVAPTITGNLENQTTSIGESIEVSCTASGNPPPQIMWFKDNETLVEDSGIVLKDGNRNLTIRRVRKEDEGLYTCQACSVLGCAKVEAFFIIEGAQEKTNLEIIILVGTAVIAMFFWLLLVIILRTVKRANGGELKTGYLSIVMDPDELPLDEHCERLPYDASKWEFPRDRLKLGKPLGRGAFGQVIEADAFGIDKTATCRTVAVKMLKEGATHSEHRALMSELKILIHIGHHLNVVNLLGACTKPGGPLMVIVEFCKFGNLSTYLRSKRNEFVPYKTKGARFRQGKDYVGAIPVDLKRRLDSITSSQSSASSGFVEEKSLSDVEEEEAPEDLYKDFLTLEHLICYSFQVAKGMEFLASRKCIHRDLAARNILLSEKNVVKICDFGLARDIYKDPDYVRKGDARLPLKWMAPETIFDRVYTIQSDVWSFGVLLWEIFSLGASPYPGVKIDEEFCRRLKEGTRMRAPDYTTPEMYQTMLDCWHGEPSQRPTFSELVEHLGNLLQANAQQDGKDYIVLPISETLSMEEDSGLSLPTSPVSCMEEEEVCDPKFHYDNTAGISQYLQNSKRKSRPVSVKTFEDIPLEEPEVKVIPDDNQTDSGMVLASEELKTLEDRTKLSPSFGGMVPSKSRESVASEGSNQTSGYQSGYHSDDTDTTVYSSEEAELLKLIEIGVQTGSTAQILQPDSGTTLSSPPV

As a reminder, the IC50 is the concentration that inhibits the measured activity by half. As for `CC(C)N(CCOc1ccc(-c2oc3nccc(NCCN4CCNCC4)c3c2-c2ccccc2)cc1)C(C)C`, the concentration for half-maximal inhibition (IC50) is 19 nM in data set [1]; 67 nM in [2]; 180 nM at Activated CDC42 kinase 1; 44 nM in [3]; 250 nM with T-cell [4]; 18 nM in the data set with T-cell [5]. The t1/2 in the data set with Rattus norvegicus was 3.1 h.
On to `c1ccc(-c2c(-c3ccc(OCCN4CCCCC4)cc3)oc3nccc(NCCCn4ccnc4)c23)cc1`, for which the values for the IC50 (in [2]; against Activated CDC42 kinase 1; in data set [3]) were 1700 nM, 930 nM and 1400 nM, respectively.
As to `c1ccc(-c2oc3nccc(NC[C@@H]4CCCO4)c3c2-c2ccccc2)cc1`, the half-inhibitory concentration (IC50) in [1] was 2100 nM; in data set [2], 4200 nM; on Activated CDC42 kinase 1 it was 110 nM; in data set [3] it was 26 nM; in the data set with T-cell [4], 5200 nM; in the data set on T-cell [5], 4000 nM.
The clearance is a measure of how efficiently the substance is removed, as volume per time. A low value points to inefficient removal. In general, half-life refers to how long it takes for the measured level to halve. `c1ccc(-c2c(-c3ccc(OCCN4CCOCC4)cc3)oc3nccc(NCCN4CCNCC4)c23)cc1`: the IC50 in [2] turned out to be 57 nM; on Activated CDC42 kinase 1 it was 150 nM; in data set [3], 32 nM; in the data set on T-cell [4], 130 nM; in the data set with T-cell [5] it was 14 nM. This compound had a clearance in data set [6] of 128 mL/min/kg. Further, the Vd in data set [7] amounted to 4.7 L/kg. In data set [8], the half-life is 5.3 h.
`c1ccc(-c2c(-c3ccc(OCCN4CCCC4)cc3)oc3nccc(NCCN4CCNCC4)c23)cc1`: the IC50 in data set [2] was 210 nM; at Activated CDC42 kinase 1 it was 170 nM; in [3], 110 nM; in the data set on T-cell [4] it was 650 nM; in the data set with T-cell [5], 170 nM.
For `c1ccc(-c2c(-c3ccc(OCCn4ccnc4)cc3)oc3nccc(NCCN4CCNCC4)c23)cc1`, the IC50 in data set [2] stood at 160 nM; against Activated CDC42 kinase 1, 84 nM; in data set [3], 25 nM; in the data set with T-cell [4], 470 nM; in the data set with T-cell [5] it was 57 nM. Moreover, the clearance in data set [6] was 192 mL/min/kg. Also, in [7], the Vd is 7.2 L/kg. In data set [8], this compound gave a half-life of 0.8 h.
`c1ccc(-c2oc3ncnc(NCCN4CCNCC4)c3c2-c2ccccc2)cc1`: the IC50 in data set [2] came out at 2600 nM; with T-cell [4], 710 nM.
Take `c1ccc(-c2oc3nccc(NCCN4CCNCC4)c3c2-c2ccccc2)cc1`: the concentration for half-maximal inhibition (IC50) in data set [2] was determined as 360 nM; at Activated CDC42 kinase 1, 420 nM; in data set [3] it was 140 nM; in the data set on T-cell [4], 1200 nM; in the data set on T-cell [5], 620 nM. This compound also had a clearance in data set [6] of 20 mL/min/kg. For the same compound, the Vd in data set [7] turned out to be 2.3 L/kg. The compound further gave a half-life in [8] of 1.5 h.
Consider `c1ccc(-c2c(-c3ccc(OCCN4CCCCC4)cc3)oc3nccc(NCCN4CCNCC4)c23)cc1`, for which the IC50 amounted to 29 nM in [1]; 100 nM in data set [2]; 120 nM against Activated CDC42 kinase 1; 71 nM in data set [3]; 510 nM in the data set on T-cell [4]; 61 nM in the data set with T-cell [5]. For the same compound, the clearance in [6] was 188 mL/min/kg. In addition, in [7], the Vd turned out to be 60 L/kg. The compound also gave a half-life in data set [8] of 4.7 h.
As for `c1ccc(-c2c(-c3ccc(OCCN4CCCCC4)cc3)oc3nccc(NCCc4ccncc4)c23)cc1`, the IC50 in data set [1] was determined as 1600 nM; in data set [2], 4700 nM; against Activated CDC42 kinase 1, 180 nM; in data set [3], 80 nM.
Consider `c1ccc(-c2c(-c3ccc(OCCN4CCCCC4)cc3)oc3nccc(NCCc4cccnc4)c23)cc1`, for which the IC50 was 370 nM in [2], 20 nM at Activated CDC42 kinase 1 and 37 nM in [3].

Source of the values: ChEMBL document CHEMBL1139139, “Discovery of novel 2,3-diarylfuro[2,3-b]pyridin-4-amines as potent and selective inhibitors of Lck: synthesis, SAR, and pharmacokinetic properties” (Bioorg Med Chem Lett, 2007).
